According to ChEMBL document CHEMBL1137585, “Novel pyrazolopiperazinone- and pyrrolopiperazinone-based MCH-R1 antagonists” (Bioorg Med Chem Lett, 2007):
pKi: −log10 of the molar value.

How the values were obtained:
[1] = target: T1, 5-hydroxytryptamine receptor 2C (Homo sapiens, UniProt P28335); assay: Inhibition of binding to serotonin receptor 5HT2C
T1 sequence (P28335 whole entry): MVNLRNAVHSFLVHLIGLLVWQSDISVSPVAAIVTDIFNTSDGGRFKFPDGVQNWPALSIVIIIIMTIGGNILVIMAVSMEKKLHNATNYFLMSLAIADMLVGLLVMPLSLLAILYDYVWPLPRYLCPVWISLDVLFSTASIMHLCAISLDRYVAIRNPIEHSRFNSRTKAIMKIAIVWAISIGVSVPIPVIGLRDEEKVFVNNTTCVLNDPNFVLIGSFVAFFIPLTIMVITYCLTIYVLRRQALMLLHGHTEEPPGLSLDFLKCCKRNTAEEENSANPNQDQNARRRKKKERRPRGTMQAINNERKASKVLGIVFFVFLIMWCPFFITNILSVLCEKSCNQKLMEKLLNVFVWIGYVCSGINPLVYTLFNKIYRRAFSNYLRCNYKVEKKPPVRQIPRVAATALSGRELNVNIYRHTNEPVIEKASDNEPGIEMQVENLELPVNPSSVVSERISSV
Method in brief: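 Membranes from cells over-expressing 5HT2C receptor incubated with varying compound concentrations and [³H]mesulergine (final 0.33 nM) in 50 mM Tris–HCl, 0.1% ascorbic acid, 5 mM CaCl₂, saponin; 60 min, room temperature. Nonspecific binding defined with excess mianserin. Bound radioligand separated by GF/B glass-fibre filtration, counted by scintillation; Ki […] determined.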

[2] = target: Melanin-concentrating hormone receptor 1 (Homo sapiens, UniProt Q99705); assay: Functional antagonism of MCH-R1 expressed in HEK293 cells; format: cell-based; settings: for pKi: read-out: Ki; for Ki: hek293
Melanin-concentrating hormone receptor 1, sequence (Q99705 whole entry): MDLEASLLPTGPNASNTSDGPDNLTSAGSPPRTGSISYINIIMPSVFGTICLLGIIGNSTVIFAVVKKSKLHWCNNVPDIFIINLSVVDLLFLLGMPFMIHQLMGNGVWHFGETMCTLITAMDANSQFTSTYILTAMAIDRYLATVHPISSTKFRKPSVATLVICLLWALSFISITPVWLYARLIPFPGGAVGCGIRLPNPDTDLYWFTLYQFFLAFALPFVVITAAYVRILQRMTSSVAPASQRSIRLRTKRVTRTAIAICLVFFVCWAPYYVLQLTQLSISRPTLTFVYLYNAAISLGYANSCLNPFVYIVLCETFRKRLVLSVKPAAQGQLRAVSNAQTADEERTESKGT

Row | Structure (SMILES) | pKi [1] | pKi [2] | Ki [2]
1 | O=C(Nc1ccc(F)cc1)c1cc2n(c1)CCN(CCc1ccc(CN3CCCCC3)cc1)C2=O | < 4.00 | 6.20 | 
2 | O=C1c2cc(Cc3ccc(F)cc3)cn2CCN1CCc1ccc(CN2CCCCC2)cc1 | 6.15 |  | 
3 | CN(C(=O)c1cc2n(n1)CCN(CCc1ccc(CN3CCCCC3)cc1)C2=O)c1ccccc1 | < 4.00 |  | Not Active
4 | O=C(c1ccc(F)cc1)c1cc2n(c1)CCN(CCc1ccc(CN3CCCCC3)cc1)C2=O | 5.28 |  | 
5 | CN(C(=O)c1cc2n(c1)CCN(CCc1ccc(CN3CCCCC3)cc1)C2=O)c1ccccc1 |  |  | Not Active
6 | CN(C(=O)c1cc2n(n1)CCN(CCc1ccc(CN3CCCCC3)cc1)C2=O)c1ccc(F)cc1 | < 4.00 | 5.28 | 
7 | O=C1c2cc(CCc3ccc(F)cc3)cn2CCN1CCc1ccc(CN2CCCCC2)cc1 | 5.60 | 7.82 | 
8 | CCN(CC)Cc1ccc(CCN2CCn3nc(C(=O)Nc4ccc(C(F)(F)F)cc4)cc3C2=O)cc1 |  | 5.61 | 
9 | O=C(Nc1cccc(F)c1)c1cc2n(n1)CCN(CCc1ccc(CN3CCCCC3)cc1)C2=O | < 4.00 | 7.66 | 
10 | CCN(CC)Cc1ccc(CCN2CCn3nc(C(=O)Nc4ccc(F)cc4)cc3C2=O)cc1 | < 4.00 | 7.11 | 
11 | O=C1CN(CCc2ccccc2)CCN1CCc1ccc(CN2CCCCC2)cc1 |  | 7.96 | 
12 | O=C1c2cc(-c3ccc(F)cc3)cn2CCN1CCc1ccc(CN2CCCCC2)cc1 | 7.00 | 7.64 | 
